In ChEMBL document CHEMBL1629545, “A morpholino oligomer targeting highly conserved internal ribosome entry site sequence is able to inhibit multiple species of picornavirus” (Antimicrob Agents Chemother, 2008):

Legend:
Type in all cases: cell-based
HeLa = test: Cytotoxicity against human HeLa cells at 1 to 10 uM after 24 hrs by MTS assay
Procedure, shortened: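 HeLa cells at ~80% confluence, uninfected, exposed to 1–100 μM PPMO or water (mock) in serum-free DMEM-F-12 (1:1) for 24 h. MTS reagent was added for 4 h and absorbance read at 492 nm. Viability was expressed as percent of water-treated cells (set to 100%), averaged over 12 wells.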

Vero = test: Cytotoxicity against African green monkey Vero cells at 10 uM after 24 hrs by MTS assay; conditions: chlorocebus sabaeus
SK-N-MC = test: Cytotoxicity against human SK-N-MC cell at 10 uM after 24 hrs by MTS assay

Measured: Activity

Cc1cn([C@H]2CN(P(=O)(OC[C@@H]3CN(P(=O)(OC[C@@H]4CN(P(=O)(OC[C@@H]5CN(P(=O)(OC[C@@H]6CN(P(=O)(OC[C@@H]7CNC[C@H](n8cnc9c(=O)[nH]c(N)nc98)O7)N(C)C)C[C@H](n7ccc(N)nc7=O)O6)N(C)C)C[C@H](n6cnc7c(N)ncnc76)O5)N(C)C)C[C@H](n5cnc6c(N)ncnc65)O4)N(C)C)C[C@H](n4ccc(N)nc4=O)O3)N(C)C)C[C@@H](COP(=O)(N(C)C)N3C[C@@H](COP(=O)(N(C)C)N4C[C@@H](COP(=O)(N(C)C)N5C[C@@H](COP(=O)(N(C)C)N6C[C@@H](COP(=O)(N(C)C)N7C[C@@H](COP(=O)(N(C)C)N8C[C@@H](COP(=O)(N(C)C)N9C[C@@H](COP(=O)(N(C)C)N%10C[C@@H](COP(=O)(N(C)C)N%11C[C@@H](COP(=O)(N(C)C)N%12C[C@@H](COP(=O)(N(C)C)N%13C[C@@H](COP(=O)(N(C)C)N%14C[C@@H](COP(=O)(N(C)C)N%15C[C@@H](COP(=O)(N(C)C)N%16C[C@@H](COP(=O)(N(C)C)N%17C[C@@H](COP(=O)(N(C)C)N%18CCN(C(=O)[C@H](CS)NC(=O)[C@H](Cc%19ccccc%19)NC(=O)[C@H](Cc%19ccccc%19)NC(=O)[C@H](CCCNC(=N)N)NC(=O)[C@H](CCCNC(=N)N)NC(=O)[C@H](CCCNC(=N)N)NC(=O)[C@H](CCCNC(=N)N)NC(=O)[C@H](CCCNC(=N)N)NC(=O)[C@H](CCCNC(=N)N)NC(=O)[C@H](CCCNC(=N)N)NC(=O)[C@H](CCCNC(=N)N)NC(=O)[C@@H](N)CCCNC(=N)N)CC%18)O[C@@H](n%18cnc%19c(=O)[nH]c(N)nc%19%18)C%17)O[C@@H](n%17cc(C)c(=O)[nH]c%17=O)C%16)O[C@@H](n%16ccc(N)nc%16=O)C%15)O[C@@H](n%15cc(C)c(=O)[nH]c%15=O)C%14)O[C@@H](n%14cnc%15c(=O)[nH]c(N)nc%15%14)C%13)O[C@@H](n%13cc(C)c(=O)[nH]c%13=O)C%12)O[C@@H](n%12cc(C)c(=O)[nH]c%12=O)C%11)O[C@@H](n%11cc(C)c(=O)[nH]c%11=O)C%10)O[C@@H](n%10ccc(N)nc%10=O)C9)O[C@@H](n9cnc%10c(=O)[nH]c(N)nc%109)C8)O[C@@H](n8cc(C)c(=O)[nH]c8=O)C7)O[C@@H](n7cc(C)c(=O)[nH]c7=O)C6)O[C@@H](n6cc(C)c(=O)[nH]c6=O)C5)O[C@@H](n5cc(C)c(=O)[nH]c5=O)C4)O[C@@H](n4ccc(N)nc4=O)C3)O2)c(=O)[nH]c1=O (some centres undefined)
Non-toxic: all assays above

Cc1cn([C@H]2CNC[C@@H](COP(=O)(N(C)C)N3C[C@@H](COP(=O)(N(C)C)N4C[C@@H](COP(=O)(N(C)C)N5C[C@@H](COP(=O)(N(C)C)N6C[C@@H](COP(=O)(N(C)C)N7C[C@@H](COP(=O)(N(C)C)N8C[C@@H](COP(=O)(N(C)C)N9C[C@@H](COP(=O)(N(C)C)N%10C[C@@H](COP(=O)(N(C)C)N%11C[C@@H](COP(=O)(N(C)C)N%12C[C@@H](COP(=O)(N(C)C)N%13C[C@@H](COP(=O)(N(C)C)N%14C[C@@H](COP(=O)(N(C)C)N%15C[C@@H](COP(=O)(N(C)C)N%16C[C@@H](COP(=O)(N(C)C)N%17C[C@@H](COP(=O)(N(C)C)N%18C[C@@H](COP(=O)(N(C)C)N%19C[C@@H](COP(=O)(N(C)C)N%20C[C@@H](COP(=O)(N(C)C)N%21C[C@@H](COP(=O)(N(C)C)N%22C[C@@H](COP(=O)(N(C)C)N%23CCN(C(=O)[C@H](CS)NC(=O)[C@H](Cc%24ccccc%24)NC(=O)[C@H](Cc%24ccccc%24)NC(=O)[C@H](CCCNC(=N)N)NC(=O)[C@H](CCCNC(=N)N)NC(=O)[C@H](CCCNC(=N)N)NC(=O)[C@H](CCCNC(=N)N)NC(=O)[C@H](CCCNC(=N)N)NC(=O)[C@H](CCCNC(=N)N)NC(=O)[C@H](CCCNC(=N)N)NC(=O)[C@H](CCCNC(=N)N)NC(=O)[C@@H](N)CCCNC(=N)N)CC%23)O[C@@H](n%23cnc%24c(=O)[nH]c(N)nc%24%23)C%22)O[C@@H](n%22cnc%23c(=O)[nH]c(N)nc%23%22)C%21)O[C@@H](n%21ccc(N)nc%21=O)C%20)O[C@@H](n%20cnc%21c(=O)[nH]c(N)nc%21%20)C%19)O[C@@H](n%19cc(C)c(=O)[nH]c%19=O)C%18)O[C@@H](n%18ccc(N)nc%18=O)C%17)O[C@@H](n%17cc(C)c(=O)[nH]c%17=O)C%16)O[C@@H](n%16cc(C)c(=O)[nH]c%16=O)C%15)O[C@@H](n%15ccc(N)nc%15=O)C%14)O[C@@H](n%14ccc(N)nc%14=O)C%13)O[C@@H](n%13cnc%14c(N)ncnc%14%13)C%12)O[C@@H](n%12cc(C)c(=O)[nH]c%12=O)C%11)O[C@@H](n%11cnc%12c(=O)[nH]c(N)nc%12%11)C%10)O[C@@H](n%10cnc%11c(N)ncnc%11%10)C9)O[C@@H](n9cc(C)c(=O)[nH]c9=O)C8)O[C@@H](n8ccc(N)nc8=O)C7)O[C@@H](n7cnc8c(N)ncnc87)C6)O[C@@H](n6ccc(N)nc6=O)C5)O[C@@H](n5cnc6c(N)ncnc65)C4)O[C@@H](n4cnc5c(=O)[nH]c(N)nc54)C3)O2)c(=O)[nH]c1=O (some centres undefined)
Non-toxic: all assays above

Cc1cn([C@H]2CN(P(=O)(OC[C@@H]3CN(P(=O)(OC[C@@H]4CN(P(=O)(OC[C@@H]5CN(P(=O)(OC[C@@H]6CN(P(=O)(OC[C@@H]7CN(P(=O)(OC[C@@H]8CN(P(=O)(OC[C@@H]9CNC[C@H](n%10cnc%11c(=O)[nH]c(N)nc%11%10)O9)N(C)C)C[C@H](n9cnc%10c(N)ncnc%109)O8)N(C)C)C[C@H](n8cnc9c(=O)[nH]c(N)nc98)O7)N(C)C)C[C@H](n7cnc8c(N)ncnc87)O6)N(C)C)C[C@H](n6ccc(N)nc6=O)O5)N(C)C)C[C@H](n5ccc(N)nc5=O)O4)N(C)C)C[C@H](n4cnc5c(N)ncnc54)O3)N(C)C)C[C@@H](COP(=O)(N(C)C)N3C[C@@H](COP(=O)(N(C)C)N4C[C@@H](COP(=O)(N(C)C)N5C[C@@H](COP(=O)(N(C)C)N6C[C@@H](COP(=O)(N(C)C)N7C[C@@H](COP(=O)(N(C)C)N8C[C@@H](COP(=O)(N(C)C)N9C[C@@H](COP(=O)(N(C)C)N%10C[C@@H](COP(=O)(N(C)C)N%11C[C@@H](COP(=O)(N(C)C)N%12C[C@@H](COP(=O)(N(C)C)N%13C[C@@H](COP(=O)(N(C)C)N%14C[C@@H](COP(=O)(N(C)C)N%15C[C@@H](COP(=O)(N(C)C)N%16CCN(C(=O)[C@H](CS)NC(=O)[C@H](Cc%17ccccc%17)NC(=O)[C@H](Cc%17ccccc%17)NC(=O)[C@H](CCCNC(=N)N)NC(=O)[C@H](CCCNC(=N)N)NC(=O)[C@H](CCCNC(=N)N)NC(=O)[C@H](CCCNC(=N)N)NC(=O)[C@H](CCCNC(=N)N)NC(=O)[C@H](CCCNC(=N)N)NC(=O)[C@H](CCCNC(=N)N)NC(=O)[C@H](CCCNC(=N)N)NC(=O)[C@@H](N)CCCNC(=N)N)CC%16)O[C@@H](n%16ccc(N)nc%16=O)C%15)O[C@@H](n%15cnc%16c(N)ncnc%16%15)C%14)O[C@@H](n%14cnc%15c(N)ncnc%15%14)C%13)O[C@@H](n%13cnc%14c(N)ncnc%14%13)C%12)O[C@@H](n%12cnc%13c(=O)[nH]c(N)nc%13%12)C%11)O[C@@H](n%11cnc%12c(=O)[nH]c(N)nc%12%11)C%10)O[C@@H](n%10cc(C)c(=O)[nH]c%10=O)C9)O[C@@H](n9cnc%10c(N)ncnc%109)C8)O[C@@H](n8ccc(N)nc8=O)C7)O[C@@H](n7cnc8c(N)ncnc87)C6)O[C@@H](n6cc(C)c(=O)[nH]c6=O)C5)O[C@@H](n5cnc6c(N)ncnc65)C4)O[C@@H](n4cnc5c(=O)[nH]c(N)nc54)C3)O2)c(=O)[nH]c1=O (some centres undefined)
Non-toxic: all assays above
